# According to ChEMBL document CHEMBL4261657, “Discovery of Clinical Candidate 2-(4-(2-((1 H-Benzo[ d]imidazol-2-yl)thio)ethyl)piperazin-1-yl)- N-(6-methyl-2,4-bis(methylthio)pyridin-3-yl)acetamide Hydrochloride [K-604], an Aqueous-Soluble Acyl-CoA:Cholesterol O-Acyltransferase-1 Inhibitor” (J Med Chem, 2018):
# The source made the active and inactive calls. The calls are words filed in the database; no cut-off is given here.
# Columns and labels:
# [1] = system: Hamster; assay: Antiatherosclerotic activity in Bio F1B hamster model of diet-induced atherosclerosis assessed as reduction in CE to FC ratio in liver at 0.3 to 10 mg/kg/day added to chow pellets; assay type: functional, organism-based; conditions: Cricetinae
# [2] = system: Hamster; assay: Antiatherosclerotic activity in cholesterol fed F1B hamster model of diet-induced atherosclerosis assessed as reduction in lipid accumulation areas at 30 mg/kg; assay type: functional, Cricetinae, Bio F1B; parameters: scale not given: the % may be the effect or the level left
# [3] = system: Hamster; assay: Toxicity in Bio F1B hamster model of diet-induced atherosclerosis assessed as reduction in CE to FC ratio in adrenal gland at 0.3 to 10 mg/kg/day added to chow pellets; assay type: organism-based; conditions: cricetinae, in vivo, po
# [4] = system: Hamster; assay: Antiatherosclerotic activity in Bio F1B hamster model of diet-induced atherosclerosis assessed as reduction in CE to FC ratio in intestine at 0.3 to 10 mg/kg/day added to chow pellets; assay type: functional, organism-based; conditions: Cricetinae
# [5] = Toxicity in rabbit; assay type: organism-based, Oryctolagus cuniculus; conditions: in vivo
# Method in brief: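 Preliminary adrenal toxicity test in male rabbits (four per group) given a single intravenous injection. Adrenal glands were examined 24 h after dosing for necrosis of zona fasciculata cells. The read-out was the number of animals affected per group. PD-132301-2 served as the positive control.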
# [6] = system: Hamster; assay: Antiatherosclerotic activity in cholesterol fed F1B hamster model of diet-induced atherosclerosis assessed as reduction in lipid accumulation areas at 10 mg/kg; assay type: functional, Cricetinae, Bio F1B; parameters: scale not given: the % may be the effect or the level left
# [7] = system: Hamster; assay: Antiatherosclerotic activity in Bio F1B hamster model of diet-induced atherosclerosis assessed as reduction in lipid accumulation areas in aortic arch at 0.3 to 10 mg/kg/day added to chow pellets by oil red O staining based assay relative to control; assay type: functional, organism-based; conditions: Cricetinae
# Method in brief: (§1)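 Male Bio F1B hamsters (8 weeks old) were fed CE-2 chow with 0.3% cholesterol and 10% coconut oil for 10 weeks, with compound mixed into the chow (n=7 per dose; reference group n=6). Plasma TC was measured by enzymatic kit. Aorta was perfusion-fixed with 4% paraformaldehyde under pentobarbital anaesthesia, opened and stained with oil red O, and lipid area was measured by image analysis. Results are % of control ± SD, analysed by Dunnett's test.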
# [8] = system: Hamster; assay: Antiatherosclerotic activity in cholesterol fed F1B hamster model of diet-induced atherosclerosis assessed as reduction in lipid accumulation areas at 3 mg/kg; assay type: functional, Cricetinae, Bio F1B; parameters: scale not given: the % may be the effect or the level left
# [9] = system: Hamster; assay: Antiatherosclerotic activity in Bio F1B hamster model of diet-induced atherosclerosis assessed as reduction in total plasma cholesterol at 0.3 to 10 mg/kg/day added to chow pellets relative to control; assay type: functional, organism-based; conditions: Cricetinae; method in brief: as §1
smiles,measurement,setting,value
CC(C)c1cc(C(C)C)c(CC(=O)NS(=O)(=O)Oc2c(C(C)C)cccc2C(C)C)c(C(C)C)c1 [AVASIMIBE],Activity,[1],Active
same,Activity,[2],93%
same,Activity,[3],Non-Toxic
same,Activity,[4],Active
same,NOAEL,[5],5 mg/kg
same,Activity,[6],86%
same,Activity,[7],Active
same,Activity,[8],68%
same,Activity,[9],Active
